Assay outcomes: PubChem BioAssay, Sanford-Burnham Center for Chemical Genomics
Only some compounds are listed: those with a hit (about 3% of all), similar ones and a draw of the others.
UBC13 inh: blocks human UBC13 polyubiquitin chain formation. P61088. TR-FRET. inhibition, % at 20 µM. 0.47% of 330,000 active; in the data active = inhibition above about 45%, passing the limit was not always enough
Target sequence (P61088 whole entry, looked up): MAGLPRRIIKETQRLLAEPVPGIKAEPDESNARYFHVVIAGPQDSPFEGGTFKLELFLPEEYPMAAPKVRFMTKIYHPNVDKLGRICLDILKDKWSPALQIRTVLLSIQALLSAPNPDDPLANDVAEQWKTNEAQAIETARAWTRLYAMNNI
SENP8 block-1: inhibitors of human SENP8 protease | purified SENP8, Z-RLRGG-aminoluciferin cleavage, luminescence | Q96LD8 | inhibition, % at 10 µM | 1.2% of 330,000 active; in the data active = inhibition above about 50%
Target sequence (Q96LD8 whole entry, looked up): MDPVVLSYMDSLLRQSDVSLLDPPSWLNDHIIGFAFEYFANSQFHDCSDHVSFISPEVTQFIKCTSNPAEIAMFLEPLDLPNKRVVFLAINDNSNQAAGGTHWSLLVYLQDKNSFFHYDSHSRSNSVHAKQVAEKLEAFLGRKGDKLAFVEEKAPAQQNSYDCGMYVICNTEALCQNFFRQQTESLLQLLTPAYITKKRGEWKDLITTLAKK
SENP7 block: inhibitors of human SENP7 protease. Q9BQF6. recombinant SENP7, Z-RLRGG-aminoluciferin luminescence, 40 min. inhibition, % at 5 µM. 1.5% of 330,000 active;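 active = inhibition above about 50% at the single test dose, limit read from the data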
Apaf1 inhib: inhibitors of human Apaf-1 apoptosome; reconstituted apoptosome caspase-3 activity, DEVD-Rh110 fluorescence; AID 489030; O14727; 0.71% of 330,000 active; inhibition, % at 20 µM; active = inhibition of at least 40% at 20 µM
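Assay system: Apoptosome proteins | Medium: pH 7.5 Hepes buffer with CHAPS, BSA, DTT | Also added: Cytochrome c and DEVD-Rh110 substrate | Times: 30 min plus 50 min, RT | Detection: Rhodamine 110 fluorescence at Ex 480/Em 540 nm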
SENP8 block-2: blocks human SENP8 cleavage of Nedd8 substrate; AID 602440; Q96LD8; 0.64% of 360,000 active; inhibition, % at 20 µM; recombinant SENP8, Nedd8 substrate fluorescence; in the data active = inhibition mostly above about 40%, no sharp cut-off; inactive = mostly below about 27%
SENP6 inh: inhibitors of human SENP6 protease. Q9GZR1. Recombinant SENP6 catalytic domain, aminoluciferin luminescence. inhibition, % at 10 µM. 1.8% of 330,000 active. AID 2599;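 active = inhibition above about 50% at the single tested dose, limit read from the data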
SENP8 confirm: confirmation of human SENP8 protease inhibitors | 40% of 6,200 active | shares compounds with SENP7 block | Recombinant SENP8, Z-RLRGG-aminoluciferin luminescence, 60 min | inhibition, % at 12.5 µM;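 active = mean inhibition across replicates above about 50%, limit read from the data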
SENP6 confirm: confirmation of human SENP6 protease inhibitors; inhibition, % at 12.5 µM; recombinant SENP6, Z-RLRGG-aminoluciferin luminescence; AID 488915; shares compounds with SENP7 block; 58% of 6,200 active
SENP7 conf: human SENP7 inhibition, confirmed; inhibition, % at 12.5 µM; 69% of 6,200 active; shares compounds with SENP7 block; AID 488917; recombinant SENP7, Z-RLRGG-aminoluciferin luminescence, 40 min
Casp3 SENP sel: selectivity test for SENP inhibitors: human caspase-3 inhibition; 60% of 6,200 active; purified caspase-3, Z-DEVD-aminoluciferin luminescence, 60 min; AID 488918; inhibition, % at 12.5 µM; shares compounds with SENP7 block;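 active = mean inhibition above about 50%, limit read from the data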
SENP luc ctr: interferes with luciferase luminescence in SENP counter-screen. shares compounds with SENP7 block. Pre-incubated SENP8/Z-RLRGG-aminoluciferin, luciferase luminescence interference. inhibition, % at 12.5 µM. 39% of 6,200 active. AID 488919;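 active = mean inhibition above about 50% when retested at one dose, limit read from the data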
Apaf-1 inh conf2: confirmation of Apaf-1 inhibitors; reconstituted apoptosome, caspase-3 DEVD-Rh110 fluorescence; 25% of 1,800 active; inhibition, % at 20 µM; shares compounds with Apaf1 inhib; AID 504614;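 active = mean inhibition of at least 40% at 20 µM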
Rh110 interf inh: Rh110 signal interference in Apaf-1 inhibitor counter-screen; shares compounds with Apaf1 inhib; Rh110 fluorescence interference, quenched caspase reaction; activation (fluorescence interference), % at 20 µM; 1,800 tested, under 10 active;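 active = signal rise of 40% or more at 20 µM, treated as a fluorescence artifact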
Apaf1 inh interf: counter-screen for Apaf-1 inhibitors: fluorescence interference, dose response. shares compounds with Apaf1 inhib. fluorescence interference counterscreen, Apaf-1 assay format. IC50, µM. 460 tested, under 10 active; call rule not given here
Each line names hits and unclear results; the compound was inactive in the other large screens (follow-up assays come after a bar, where shown).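 The calls were made as follows, unless noted: active = mean inhibition above about 50% in the one-dose retest (limit read from the data); inactive = the rest.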

COc1ccc(NC(=O)C2c3ccccc3OCC(=O)N2Cc2ccc3c(c2)OCO3)cc1 (centres undefined)	none (no result: UBC13 inh, SENP8 block-1, SENP7 block, Apaf1 inhib, SENP6 inh)
Cc1ccc(C(=O)N2CCCC2(C)C(=O)NCC(C)C)cc1F (centres undefined)	none (no result: UBC13 inh, SENP8 block-1, SENP7 block, Apaf1 inhib, SENP6 inh)
Cc1nc(C(F)(F)F)ccc1C(=O)N1CCC(C)(C(=O)O)C1 (centres undefined)	none (no result: UBC13 inh, SENP8 block-1, SENP7 block, Apaf1 inhib, SENP6 inh)
Fc1ccc(NC(=S)Nc2cccc3cnccc23)cc1	SENP8 block-1 89, SENP7 block 77, Apaf1 inhib 95, SENP6 inh 98 | SENP8 confirm inactive | SENP6 confirm inactive | SENP7 conf inactive | Casp3 SENP sel inactive | SENP luc ctr inactive | Apaf-1 inh conf2 inactive | Rh110 interf inh inactive
CC1=NN(c2ccc(Br)cc2)C(=O)/C1=C/c1cccs1	SENP7 block 70, Apaf1 inhib 96, SENP8 block-2 43, SENP6 inh 75 | SENP8 confirm inactive | SENP6 confirm inactive | SENP7 conf inactive | Casp3 SENP sel inactive | SENP luc ctr inactive | Apaf-1 inh conf2 inactive | Rh110 interf inh inactive
NS(=O)(=O)c1ccc(NC2=CC(=O)C(=O)c3ccccc32)cc1	SENP8 block-1 88, Apaf1 inhib 95, SENP8 block-2 50, SENP6 inh 87 | SENP8 confirm inactive | SENP6 confirm 94 | SENP7 conf 84 | Casp3 SENP sel inactive | SENP luc ctr inactive | Apaf-1 inh conf2 98 | Rh110 interf inh inactive | Apaf1 inh interf inactive
C[C@@H]1COc2cccc(N3CCC[C@H]3CO)c2S(=O)(=O)N1	none (no result: UBC13 inh, SENP8 block-1, SENP7 block, Apaf1 inhib, SENP6 inh)
CCCc1c(C(=O)N/N=C/C=C/c2ccccc2)nnn1-c1nonc1N	none (no result: UBC13 inh, SENP8 block-1, SENP7 block, Apaf1 inhib, SENP6 inh)
Oc1ccc(/C=N/N2CCCCC2)c(O)c1O	Apaf1 inhib 70, SENP8 block-2 52, SENP6 inh 56 | SENP8 confirm inactive | SENP6 confirm inactive | SENP7 conf inactive | Casp3 SENP sel inactive | SENP luc ctr inactive | Apaf-1 inh conf2 inactive | Rh110 interf inh inactive
CN1OC[C@@H]2CN[C@H](c3ccc(-c4cc5ccccc5o4)cc3)C[C@@H]21	none (no result: UBC13 inh, SENP8 block-1, SENP7 block, Apaf1 inhib, SENP6 inh)
COC(=O)[C@]12CCCCC=C1N(Cc1ccc(Cl)cc1Cl)C(=O)[C@H](CC(=O)N1CCSCC1)C2	none (no result: UBC13 inh, SENP8 block-1, SENP7 block, Apaf1 inhib, SENP6 inh)
O=C(O)c1ccc(NC2=C/C(=N/S(=O)(=O)c3ccccc3)c3ccccc3C2=O)cc1	SENP8 block-1 87, SENP7 block 60, Apaf1 inhib 96, SENP8 block-2 61, SENP6 inh 93 | SENP8 confirm 95 | SENP6 confirm 98 | SENP7 conf 92 | Casp3 SENP sel inactive | SENP luc ctr inactive | Apaf-1 inh conf2 97 | Rh110 interf inh inactive | Apaf1 inh interf inactive
COc1ccccc1CNC(=O)C1(C)CCN1C(=O)C1(c2ccccc2)CC1 (centres undefined)	none (no result: UBC13 inh, SENP8 block-1, SENP7 block, Apaf1 inhib, SENP6 inh)
COc1ccccc1CCn1c(N)c(C#N)c2nc3ccccc3nc21	Apaf1 inhib 40, SENP6 inh 51 | SENP8 confirm inactive | SENP6 confirm inactive | SENP7 conf inactive | Casp3 SENP sel inactive | SENP luc ctr inactive | Apaf-1 inh conf2 inactive | Rh110 interf inh inactive
O=C(/C=C/c1cccc(F)c1)Nc1nccs1	none
